According to ChEMBL document CHEMBL4364290, “Light-controlled inhibition of BRAFV600E kinase” (Eur J Med Chem, 2019):
The source made the active and inactive calls. The rule behind the calls is not given here.

Columns and labels:
[1] = Half life of the compound in DMSO-d6 at 2 mg/ml measured at room temperature under 365 nm light irradiation using trans-isomer form of compound by 1H-19F NMR spectroscopic analysis
Summary of the method: (§1)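 Cis isomer generated by 365 nm irradiation to PSS; half-life of thermal cis-to-trans relaxation followed at room temperature in DMSO, in BRAF assay buffer, or in 1:1 BRAF assay buffer/acetonitrile where solubility required.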

[2] = Half life of the compound in pH 7.5 tris HCl buffer at 2 mg/ml measured at room temperature under 365 nm light irradiation using trans-isomer form of compound by 1H-19F NMR spectroscopic analysis; summary of the method: as §1
[3] = molecular target: T1, Serine/threonine-protein kinase B-raf (Homo sapiens, UniProt P15056, V600E); experiment: Inhibition of human recombinant N-terminal GST/His6-tagged BRAF V600E mutant (Q417 to H766 residues) expressed in Sf9 insect cells using MEK1 as substrate measured after 1 hr using light irradiated compound at 365 nm for 45 mins by Western blot analysis
T1 sequence (P15056 2-766 V600E limits assumed): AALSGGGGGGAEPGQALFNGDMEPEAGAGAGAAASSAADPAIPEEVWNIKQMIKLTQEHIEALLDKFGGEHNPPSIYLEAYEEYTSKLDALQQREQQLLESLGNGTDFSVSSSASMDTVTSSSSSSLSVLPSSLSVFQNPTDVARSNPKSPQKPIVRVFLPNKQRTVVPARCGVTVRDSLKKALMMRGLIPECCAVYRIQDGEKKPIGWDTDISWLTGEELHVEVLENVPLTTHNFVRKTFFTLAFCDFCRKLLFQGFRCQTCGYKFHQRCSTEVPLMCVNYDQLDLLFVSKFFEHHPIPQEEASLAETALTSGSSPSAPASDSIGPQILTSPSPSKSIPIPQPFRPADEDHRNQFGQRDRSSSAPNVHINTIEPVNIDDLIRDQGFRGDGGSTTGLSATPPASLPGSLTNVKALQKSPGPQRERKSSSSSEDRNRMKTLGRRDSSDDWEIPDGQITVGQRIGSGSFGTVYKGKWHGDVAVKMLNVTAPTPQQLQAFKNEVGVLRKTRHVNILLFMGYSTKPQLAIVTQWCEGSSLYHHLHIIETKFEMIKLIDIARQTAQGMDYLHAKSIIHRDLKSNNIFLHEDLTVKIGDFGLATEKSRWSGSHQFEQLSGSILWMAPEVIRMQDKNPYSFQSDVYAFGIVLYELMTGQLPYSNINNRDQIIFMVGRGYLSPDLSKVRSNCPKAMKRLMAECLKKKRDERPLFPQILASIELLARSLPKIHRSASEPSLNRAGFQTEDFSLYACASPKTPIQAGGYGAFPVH

[4] = Drug re-isomerization in DMSO-d6 assessed as cis isomer level at PSS at 2 mg/ml measured after 20 hrs under dark condition at room temperature using irradiated compound by 1H-NMR spectroscopic analysis
[5] = Drug isomerization in DMSO-d6 irradiated at 365 nm assessed as cis isomer level at PSS at 2 mg/ml measured after 90 mins under room temperature by 1H and 19F-NMR spectroscopic analysis
[6] = Drug isomerization in DMSO-d6 irradiated at 365 nm assessed as cis isomer level at PSS at 2 mg/ml measured after 60 mins under room temperature by 1H and 19F-NMR spectroscopic analysis
[7] = molecular target: T1, Serine/threonine-protein kinase B-raf; experiment: Inhibition of human recombinant N-terminal GST/His6-tagged BRAF V600E mutant (Q417 to H766 residues) expressed in Sf9 insect cells using MEK1 as substrate measured after 1 hr using preheated compound at 60 degC for 30 mins by Western blot analysis
[8] = Drug isomerization in DMSO-d6 assessed as cis isomer level at PSS at 2 mg/ml irradiated at 365 nm light measured immediately by 1H-NMR spectroscopic analysis
[9] = Absorption property of the compound in DMSO assessed as maximum absorption wavelength; assay type: physicochemical
Summary of the method: (§2)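 λmax of the trans isomer recorded in DMSO and in BRAF assay buffer.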

[10] = Absorption property of the compound in pH 7.5 tris HCl buffer assessed as maximum absorption wavelength; assay type: physicochemical; summary of the method: as §2
[11] = Stability of the compound in DMSO-D6 at 2 mg/ml by 1H-19F NMR analysis; assay type: physicochemical; settings: read-out: Stability
[12] = Drug isomerization in DMSO-d6 irradiated at 365 nm assessed as cis isomer level at PSS at 2 mg/ml measured after 70 mins under room temperature by 1H and 19F-NMR spectroscopic analysis
[13] = Drug isomerization in DMSO-d6 irradiated at 365 nm assessed as cis isomer level at PSS at 2 mg/ml measured after 100 mins under room temperature by 1H and 19F-NMR spectroscopic analysis
[14] = Drug isomerization in DMSO-d6 irradiated at 365 nm assessed as rate of thermal relaxation measured as cis isomer level at PSS at 2 mg/ml measured after 70 hrs storage in dark at room temperature by 1H-NMR spectroscopic analysis
[15] = Half life of the compound in pH 7.5 tris HCl buffer/acetonitrile at 2 mg/ml measured at room temperature under 365 nm light irradiation using trans-isomer form of compound by 1H-19F NMR spectroscopic analysis; summary of the method: as §1
[16] = Drug isomerization in DMSO-d6 irradiated at 365 nm assessed as cis isomer level at PSS at 2 mg/ml measured after 45 mins under room temperature by 1H and 19F-NMR spectroscopic analysis
A-375 [17] = experiment: Dark toxicity against human A375 cells harboring BRAF V600E mutant assessed as reduction in cell viability at 10 uM incubated for 24 hrs using preheated compound at 60 degC for 60 mins by MTS assay; assay type: cell-based; settings: a-375, 24 h, in the assay text read “30 mins” for “60 mins”
Summary of the method: (§3)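 A375 melanoma cells (BRAF V600E) exposed 24 h to 10 µM compound, thermally adapted or 365 nm-irradiated, versus DMSO control; viability by MTS assay.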

[18] = Drug isomerization in bovine plasma assessed as cis-isomer formation at 10 uM irradiated with 365 nm light by LCMS analysis; assay type: ADME, cell-free, Bos taurus; settings: cattle
[19] = Drug isomerization in bovine plasma at 10 uM measured after 20 hrs at 37 degC by LCMS analysis; assay type: ADME, cell-free, Bos taurus; settings: cattle
[20] = Stability of thermally adapted compound in bovine plasma at 10 uM after 1 hr at 37 degC by LCMS analysis; assay type: ADME, cell-free, Bos taurus; settings: cattle
[21] = Stability in bovine plasma irradiated with white light at 10 uM by LCMS analysis; assay type: ADME, cell-free, Bos taurus; settings: cattle
[22] = system: Serine/threonine-protein kinase B-raf (Homo sapiens), P15056 [V600E]; experiment: Inhibition of BRAF V600E mutant in human SK-MEL-28 using peptide as substrate using preheated compound at 60 degC for 30 mins measured under dark condition by STK-Pamchip array-based method; assay type: cell-based
Sequence of Serine/threonine-protein kinase B-raf (Homo sapiens), P15056 [V600E] (P15056 whole entry V600E, the tested form may be a part): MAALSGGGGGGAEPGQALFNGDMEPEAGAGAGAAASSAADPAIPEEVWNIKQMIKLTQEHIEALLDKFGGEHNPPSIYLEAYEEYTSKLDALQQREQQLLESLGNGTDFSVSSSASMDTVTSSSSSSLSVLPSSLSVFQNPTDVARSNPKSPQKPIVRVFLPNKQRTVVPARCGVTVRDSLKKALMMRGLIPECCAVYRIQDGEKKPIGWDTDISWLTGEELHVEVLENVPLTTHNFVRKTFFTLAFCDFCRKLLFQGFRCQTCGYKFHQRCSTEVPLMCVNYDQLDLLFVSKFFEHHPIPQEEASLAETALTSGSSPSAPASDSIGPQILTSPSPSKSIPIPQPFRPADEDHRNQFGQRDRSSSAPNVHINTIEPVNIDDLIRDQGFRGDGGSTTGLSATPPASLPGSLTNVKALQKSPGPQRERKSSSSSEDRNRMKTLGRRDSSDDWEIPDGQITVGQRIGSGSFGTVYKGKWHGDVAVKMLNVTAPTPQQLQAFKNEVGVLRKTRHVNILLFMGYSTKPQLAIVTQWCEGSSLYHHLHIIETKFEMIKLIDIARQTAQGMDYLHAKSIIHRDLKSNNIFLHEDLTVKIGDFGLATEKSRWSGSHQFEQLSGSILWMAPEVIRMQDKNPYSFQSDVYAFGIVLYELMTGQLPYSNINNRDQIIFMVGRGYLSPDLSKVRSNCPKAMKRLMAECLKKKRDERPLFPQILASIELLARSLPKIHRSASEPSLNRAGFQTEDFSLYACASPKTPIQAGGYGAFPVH
Summary of the method: (§4)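 SK-Mel-28 cell lysates treated with DMSO control or inhibitor, either dark (thermally adapted) or irradiated with 365 nm light; kinase activity profiled on PamGene STK peptide chips.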

[23] = system: Serine/threonine-protein kinase B-raf (Homo sapiens), P15056 [V600E]; experiment: Reversible inhibition of human recombinant N-terminal GST/His6-tagged BRAF V600E mutant (Q417 to H766 residues) expressed in Sf9 insect cells using MEK1 as substrate at 1 uM pre-irradiated with 365 nm light for 45 mins followed by thermal activation at 60 degC for 30 mins and subsequent light irradiation at 365 nm for 45 mins by Western blot analysis
[24] = Drug isomerization in DMSO-d6 irradiated at 365 nm assessed as cis isomer level at PSS at 2 mg/ml measured after 75 mins under room temperature by 1H and 19F-NMR spectroscopic analysis
[25] = Drug isomerization in DMSO-d6 irradiated at 365 nm assessed as cis isomer level at PSS at 2 mg/ml measured after 135 mins under room temperature by 1H and 19F-NMR spectroscopic analysis
[26] = Drug isomerization in DMSO-d6 irradiated at 365 nm assessed as cis isomer level at PSS at 2 mg/ml measured after 30 mins under room temperature by 1H and 19F-NMR spectroscopic analysis
[27] = Drug isomerization in DMSO-d6 irradiated at 365 nm assessed as rate of thermal relaxation measured as cis isomer level at PSS at 2 mg/ml measured after 2.5 hrs storage in dark at room temperature by 1H-NMR spectroscopic analysis
A-375 [28] = experiment: Cytotoxicity against human A375 cells harboring BRAF V600E mutant assessed as reduction in cell viability at 10 uM incubated for 24 hrs by MTS assay; assay type: functional, cell-based; summary of the method: as §3
[29] = system: Serine/threonine-protein kinase B-raf (Homo sapiens), P15056 [V600E]; experiment: Inhibition of BRAF V600E mutant in human SK-MEL-28 cells using peptide substrate by STK-Pamchip array-based method; assay type: cell-based; summary of the method: as §4
[30] = molecular target: T1, Serine/threonine-protein kinase B-raf; experiment: Inhibition of human recombinant BRAF V600E mutant using MEK1 as substrate measured after 1 hr by Western blot analysis
[31] = Drug isomerization in DMSO-d6 irradiated at 365 nm assessed as rate of thermal relaxation measured as cis isomer level at PSS at 2 mg/ml measured after 18 hrs storage in dark at room temperature by 1H-NMR spectroscopic analysis
[32] = Thermal re-isomerization in bovine plasma assessed as trans-isomer formation at 10 uM measured after 1 hr at 37 degC using pre-irradiated compound at 365 nm light for 1 hr by LCMS analysis; assay type: ADME, cell-free, Bos taurus; settings: cattle
[33] = system: Serine/threonine-protein kinase B-raf (Homo sapiens), P15056 [V600E]; experiment: Inhibition of BRAF V600E mutant in human SK-MEL-28 using peptide as substrate using irradiated compound at 365 nm light for 45 mins by STK-Pamchip array-based method; assay type: cell-based; summary of the method: as §4
[34] = Drug isomerization in DMSO-d6 irradiated at 365 nm assessed as cis isomer level at PSS at 2 mg/ml measured after 40 mins under room temperature by 1H and 19F-NMR spectroscopic analysis
[35] = Drug isomerization in DMSO-d6 irradiated at 365 nm assessed as cis isomer level at PSS at 2 mg/ml measured after 120 mins under room temperature by 1H and 19F-NMR spectroscopic analysis

Structure (SMILES)	IC50 [3] [nM]	IC50 [7] [nM]	Activity [9] [nm]	Activity [10] [nm]	remaining at 2 mg/ml [11] [%]	T1/2 [1] [h]	Drug metabolism [4] [%]	Drug metabolism [8] [%]	T1/2 [15] [h]	further results
COc1ccc(/N=N\c2cccc(C(=O)Nc3cnc4[nH]nc(OC)c4c3)c2)cc1	450	–	–	–	–	> 10	34	–	–	T1/2 [2]: > 10 h
COc1ccc(/N=N/c2cccc(C(=O)Nc3cnc4[nH]nc(OC)c4c3)c2)cc1	–	100	352	345	> 95	–	–	73	–	Drug metabolism [5]: 94%; Drug metabolism [6]: 92%
COc1n[nH]c2ncc(NC(=O)c3c(F)ccc(/N=N\c4ccccc4C)c3F)cc12	540	–	–	–	–	> 70	–	–	> 24	Drug metabolism [14]: 62%
COc1n[nH]c2ncc(NC(=O)c3c(F)ccc(/N=N/c4ccccc4)c3F)cc12	–	1680	332	328	> 95	–	–	37	–	Drug metabolism [16]: 46%; Drug metabolism [5]: 55%; Activity (A-375 [17]): Non-Toxic; Stability [18]: Unstable; Drug metabolism [19]: Metabolite_Detected; Stability [20]: Unstable; Stability [21]: Unstable; inhibition [22]: Active; inhibition [23]: Active
COc1n[nH]c2ncc(NC(=O)c3c(F)ccc(/N=N/c4ccccc4C)c3F)cc12	–	1700	335	334	> 95	–	–	77	–	Drug metabolism [24]: 60%; Drug metabolism [25]: 77%
COc1n[nH]c2ncc(NC(=O)c3c(F)ccc(/N=N\c4ccccc4F)c3F)cc12	660	–	–	–	–	> 20	51	–	5	Drug metabolism [27]: 50%
COc1n[nH]c2ncc(NC(=O)c3c(F)ccc(NS(=O)(=O)c4ccccc4)c3F)cc12	–	–	–	–	–	–	–	–	–	Activity (A-375 [28]): Active; inhibition [29]: Active; IC50 [30]: 22 nM
COc1ccccc1/N=N\c1ccc(F)c(C(=O)Nc2cnc3[nH]nc(OC)c3c2)c1F	360	–	–	–	–	> 24	–	–	> 24	Drug metabolism [31]: 79%
CCCS(=O)(=O)Nc1ccc(F)c(C(=O)c2c[nH]c3ncc(-c4ccc(Cl)cc4)cc23)c1F	–	–	–	–	–	–	–	–	–	Activity (A-375 [28]): Active
COc1ccccc1/N=N/c1ccc(F)c(C(=O)Nc2cnc3[nH]nc(OC)c3c2)c1F	–	300	334	327	> 95	–	–	88	–	Drug metabolism [5]: 88%; Drug metabolism [6]: 88%
COc1n[nH]c2ncc(NC(=O)c3c(F)ccc(/N=N\c4ccccc4)c3F)cc12	157	–	–	–	–	> 10	36	–	–	T1/2 [2]: 5.4 h; Drug metabolism [19]: Metabolite_Detected; Drug metabolism [32]: Metabolite_Detected; inhibition [33]: inactive
COc1n[nH]c2ncc(NC(=O)c3c(F)ccc(/N=N/c4ccccc4F)c3F)cc12	–	320	336	331	> 95	–	–	71	–	Drug metabolism [34]: 68%; Drug metabolism [12]: 71%

Now from value to molecule, other results behind:

IC50 [3] [nM]	IC50 [7] [nM]	Activity [9] [nm]	Activity [10] [nm]	remaining at 2 mg/ml [11] [%]	Structure (SMILES)	T1/2 [1] [h]	Drug metabolism [4] [%]	Drug metabolism [8] [%]	T1/2 [15] [h]	further results
–	32	340	338	> 95	COc1n[nH]c2ncc(NC(=O)c3c(F)ccc(/N=N/c4ccc(C)cc4)c3F)cc12	–	–	84	–	Drug metabolism [12]: 80%; Drug metabolism [13]: 84%
–	92	357	341	> 95	COc1ccc(/N=N/c2ccc(F)c(C(=O)Nc3cnc4[nH]nc(OC)c4c3)c2F)cc1	–	–	96	–	Drug metabolism [5]: 92%; Drug metabolism [26]: 60%; Drug metabolism [6]: 83%
470	–	–	–	–	COc1ccc(/N=N\c2ccc(F)c(C(=O)Nc3cnc4[nH]nc(OC)c4c3)c2F)cc1	> 10	79	–	> 24	–
9	–	–	–	–	COc1n[nH]c2ncc(NC(=O)c3c(F)ccc(/N=N\c4ccc(C)cc4)c3F)cc12	> 20	73	–	> 24	–
8100	–	–	–	–	COc1n[nH]c2ncc(NC(=O)c3c(F)ccc(/N=N\c4ccc(F)cc4)c3F)cc12	> 20	60	–	> 24	–
–	2600	335	338	> 95	COc1n[nH]c2ncc(NC(=O)c3c(F)ccc(/N=N/c4ccc(F)cc4)c3F)cc12	–	–	62	–	Drug metabolism [5]: 58%; Drug metabolism [35]: 62%
